“And” between values parts separate entries of the source, which are not always exact repeats. Identical values can stand only once.
Test system: Fibroblast
Experiment: Multiplex assay against human fibroblast
Type: toxicity, cell-based
Outline: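 Hoechst33342, BioTracker Green Microtubule Cytoskeleton Dye, MitoTracker Red and Annexin V Alexa Fluor 680 were added to live cells at seeding, and imaging on a CQ1 microscope at 37°C and 5% CO2 followed compound addition. Gating by CellPathfinder machine learning separated cells into Hoechst high-intensity objects or normal cells, then normal cells into healthy, pyknosed or fragmented nuclei, then pyknosed cells into mitotic or apoptotic. Per cents of healthy-nucleus cells are reported for the tubulin, mitochondrial-mass and membrane-permeability phenotypes.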

[1] = 12 h, 1 µM, compound concentration 1 uM, replicate 1
[2] = 12 h, 1 µM, compound concentration 1 uM, replicate 2
[3] = 12 h, 10 µM, compound concentration 10 uM, replicate 1
[4] = 12 h, 10 µM, compound concentration 10 uM, replicate 2
[5] = 24 h, 1 µM, compound concentration 1 uM, replicate 1
[6] = 24 h, 1 µM, compound concentration 1 uM, replicate 2
[7] = 24 h, 10 µM, compound concentration 10 uM, replicate 1
[8] = 24 h, 10 µM, compound concentration 10 uM, replicate 2
[9] = 48 h, 10 µM, compound concentration 10 uM, replicate 1
[10] = 48 h, 10 µM, compound concentration 10 uM, replicate 2
[11] = 48 h, 1 µM, compound concentration 1 uM, replicate 1
[12] = 48 h, 1 µM, compound concentration 1 uM, replicate 2

Structure (SMILES): NC(=O)Nc1cc(-c2cccc(F)c2)sc1C(=O)N[C@H]1CCCNC1 [AZD-7762]
- Population Apoptotic (%) [1]: 69%
- Population Fragmented Nuclei (%) [1]: 20%
- Population Healthy Nuclei (%) [1]: 62%
- Population Hoechst High Intensity Objects (%) [1]: 14%
- Population Membrane Permeable-Phenotype (%) [1]: 8%
- Population Mitochondria Different-Phenotype (%) [1]: 0%
- Population Mitotic Cells (%) [1]: 30%
- Population Normal (%) [1]: 85%
- Population Pyknosed Nuclei (%) [1]: 17%
- Population Tubulin-Different-Phenotype (%) [1]: 1%
- Total Cell Count [1]: 226
- Population Apoptotic (%) [2]: 60%
- Population Fragmented Nuclei (%) [2]: 42%
- Population Healthy Nuclei (%) [2]: 49%
- Population Hoechst High Intensity Objects (%) [2]: 29%
- Population Membrane Permeable-Phenotype (%) [2]: 16%
- Population Mitochondria Different-Phenotype (%) [2]: 3%
- Population Mitotic Cells (%) [2]: 40%
- Population Normal (%) [2]: 70%
- Population Pyknosed Nuclei (%) [2]: 8%
- Population Tubulin-Different-Phenotype (%) [2]: 13%
- Total Cell Count [2]: 87
- Population Apoptotic (%) [3]: 73% and 68%
- Population Fragmented Nuclei (%) [3]: 47% and 34%
- Population Healthy Nuclei (%) [3]: 35% and 51%
- Population Hoechst High Intensity Objects (%) [3]: 16% and 18%
- Population Membrane Permeable-Phenotype (%) [3]: 6% and 7%
- Population Mitochondria Different-Phenotype (%) [3]: 3%
- Population Mitotic Cells (%) [3]: 26% and 31%
- Population Normal (%) [3]: 83% and 81%
- Population Pyknosed Nuclei (%) [3]: 17% and 14%
- Total Cell Count [3]: 106 and 295
- Population Apoptotic (%) [4]: 46% and 44%
- Population Fragmented Nuclei (%) [4]: 22% and 60%
- Population Healthy Nuclei (%) [4]: 25% and 27%
- Population Membrane Permeable-Phenotype (%) [4]: 21% and 20%
- Population Mitotic Cells (%) [4]: 53% and 55%
- Population Normal (%) [4]: 94% and 67%
- Population Tubulin-Different-Phenotype (%) [4]: 21% and 35%
- Total Cell Count [4]: 79 and 110
- Population Apoptotic (%) [5]: 61%
- Population Fragmented Nuclei (%) [5]: 25%
- Population Healthy Nuclei (%) [5]: 62%
- Population Hoechst High Intensity Objects (%) [5]: 14%
- Population Membrane Permeable-Phenotype (%) [5]: 11%
- Population Mitochondria Different-Phenotype (%) [5]: 1%
- Population Mitotic Cells (%) [5]: 38%
- Population Normal (%) [5]: 85%
- Population Pyknosed Nuclei (%) [5]: 12%
- Population Tubulin-Different-Phenotype (%) [5]: 2%
- Total Cell Count [5]: 238
- Population Apoptotic (%) [6]: 0%
- Population Fragmented Nuclei (%) [6]: 40%
- Population Healthy Nuclei (%) [6]: 60%
- Population Hoechst High Intensity Objects (%) [6]: 26%
- Population Membrane Permeable-Phenotype (%) [6]: 10%
- Population Mitochondria Different-Phenotype (%) [6]: 0%
- Population Mitotic Cells (%) [6]: 0%
- Population Normal (%) [6]: 73%
- Population Pyknosed Nuclei (%) [6]: 0%
- Population Tubulin-Different-Phenotype (%) [6]: 10%
- Total Cell Count [6]: 68
- Population Apoptotic (%) [7]: 37% and 82%
- Population Fragmented Nuclei (%) [7]: 47% and 41%
- Population Healthy Nuclei (%) [7]: 44% and 47%
- Population Hoechst High Intensity Objects (%) [7]: 27% and 14%
- Population Mitochondria Different-Phenotype (%) [7]: 4% and 0%
- Population Normal (%) [7]: 72% and 85%
- Population Pyknosed Nuclei (%) [7]: 8% and 10%
- Total Cell Count [7]: 129 and 316
- Population Apoptotic (%) [8]: 57% and 92%
- Population Healthy Nuclei (%) [8]: 32% and 16%
- Population Hoechst High Intensity Objects (%) [8]: 29% and 20%
- Population Membrane Permeable-Phenotype (%) [8]: 100%
- Population Normal (%) [8]: 70% and 80%
- Population Pyknosed Nuclei (%) [8]: 66%
- Total Cell Count [8]: 115 and 75
- Population Apoptotic (%) [9]: 25%
- Population Fragmented Nuclei (%) [9]: 59%
- Population Healthy Nuclei (%) [9]: 36%
- Population Hoechst High Intensity Objects (%) [9]: 31%
- Population Membrane Permeable-Phenotype (%) [9]: 17%
- Population Mitochondria Different-Phenotype (%) [9]: 4%
- Population Mitotic Cells (%) [9]: 75%
- Population Normal (%) [9]: 68%
- Population Pyknosed Nuclei (%) [9]: 3%
- Population Tubulin-Different-Phenotype (%) [9]: 24%
- Total Cell Count [9]: 162
- Population Apoptotic (%) [10]: 100%
- Population Healthy Nuclei (%) [10]: 37%
- Population Hoechst High Intensity Objects (%) [10]: 13%
- Population Mitochondria Different-Phenotype (%) [10]: 2%
- Population Mitotic Cells (%) [10]: 0%
- Population Normal (%) [10]: 86%
- Population Pyknosed Nuclei (%) [10]: 2%
- Population Tubulin-Different-Phenotype (%) [10]: 14%
- Total Cell Count [10]: 126

Structure (SMILES): Cn1cc(-c2[nH]c3cc(NC(=O)[C@H](N)C4CCCCC4)cc4c3c2C=NNC4=O)cn1
- Population Apoptotic (%) [1]: 76%
- Population Fragmented Nuclei (%) [1]: 27%
- Population Healthy Nuclei (%) [1]: 42%
- Population Hoechst High Intensity Objects (%) [1]: 8%
- Population Membrane Permeable-Phenotype (%) [1]: 18%
- Population Mitochondria Different-Phenotype (%) [1]: 13%
- Population Mitotic Cells (%) [1]: 23%
- Population Normal (%) [1]: 91%
- Population Pyknosed Nuclei (%) [1]: 30%
- Population Tubulin-Different-Phenotype (%) [1]: 28%
- Total Cell Count [1]: 138
- Population Apoptotic (%) [2]: 33%
- Population Fragmented Nuclei (%) [2]: 13%
- Population Healthy Nuclei (%) [2]: 72%
- Population Hoechst High Intensity Objects (%) [2]: 3%
- Population Membrane Permeable-Phenotype (%) [2]: 4%
- Population Mitochondria Different-Phenotype (%) [2]: 7%
- Population Mitotic Cells (%) [2]: 66%
- Population Normal (%) [2]: 96%
- Population Pyknosed Nuclei (%) [2]: 13%
- Population Tubulin-Different-Phenotype (%) [2]: 12%
- Total Cell Count [2]: 51
- Population Apoptotic (%) [3]: 69%
- Population Fragmented Nuclei (%) [3]: 48%
- Population Healthy Nuclei (%) [3]: 38%
- Population Hoechst High Intensity Objects (%) [3]: 20%
- Population Membrane Permeable-Phenotype (%) [3]: 20%
- Population Mitochondria Different-Phenotype (%) [3]: 4%
- Population Mitotic Cells (%) [3]: 30%
- Population Normal (%) [3]: 79%
- Population Pyknosed Nuclei (%) [3]: 13%
- Population Tubulin-Different-Phenotype (%) [3]: 43%
- Total Cell Count [3]: 244
- Population Fragmented Nuclei (%) [4]: 37%
- Population Healthy Nuclei (%) [4]: 42%
- Population Hoechst High Intensity Objects (%) [4]: 9%
- Population Membrane Permeable-Phenotype (%) [4]: 21%
- Population Mitochondria Different-Phenotype (%) [4]: 53%
- Population Normal (%) [4]: 90%
- Population Pyknosed Nuclei (%) [4]: 19%
- Population Tubulin-Different-Phenotype (%) [4]: 57%
- Total Cell Count [4]: 91
- Population Apoptotic (%) [5]: 58%
- Population Fragmented Nuclei (%) [5]: 27%
- Population Healthy Nuclei (%) [5]: 44%
- Population Hoechst High Intensity Objects (%) [5]: 12%
- Population Membrane Permeable-Phenotype (%) [5]: 20%
- Population Mitochondria Different-Phenotype (%) [5]: 3%
- Population Mitotic Cells (%) [5]: 41%
- Population Normal (%) [5]: 87%
- Population Pyknosed Nuclei (%) [5]: 28%
- Population Tubulin-Different-Phenotype (%) [5]: 26%
- Total Cell Count [5]: 137
- Population Apoptotic (%) [6]: 43%
- Population Fragmented Nuclei (%) [6]: 13%
- Population Healthy Nuclei (%) [6]: 70%
- Population Hoechst High Intensity Objects (%) [6]: 3%
- Population Membrane Permeable-Phenotype (%) [6]: 9%
- Population Mitochondria Different-Phenotype (%) [6]: 6%
- Population Mitotic Cells (%) [6]: 56%
- Population Normal (%) [6]: 96%
- Population Pyknosed Nuclei (%) [6]: 15%
- Population Tubulin-Different-Phenotype (%) [6]: 15%
- Total Cell Count [6]: 52
- Population Apoptotic (%) [7]: 62%
- Population Fragmented Nuclei (%) [7]: 54%
- Population Healthy Nuclei (%) [7]: 37%
- Population Hoechst High Intensity Objects (%) [7]: 23%
- Population Membrane Permeable-Phenotype (%) [7]: 20%
- Population Mitochondria Different-Phenotype (%) [7]: 1%
- Population Mitotic Cells (%) [7]: 37%
- Population Normal (%) [7]: 76%
- Population Pyknosed Nuclei (%) [7]: 8%
- Population Tubulin-Different-Phenotype (%) [7]: 52%
- Total Cell Count [7]: 256
- Population Apoptotic (%) [8]: 86%
- Population Fragmented Nuclei (%) [8]: 34%
- Population Healthy Nuclei (%) [8]: 29%
- Population Hoechst High Intensity Objects (%) [8]: 16%
- Population Membrane Permeable-Phenotype (%) [8]: 44%
- Population Mitochondria Different-Phenotype (%) [8]: 61%
- Population Mitotic Cells (%) [8]: 13%
- Population Normal (%) [8]: 83%
- Population Pyknosed Nuclei (%) [8]: 36%
- Population Tubulin-Different-Phenotype (%) [8]: 55%
- Total Cell Count [8]: 106
- Population Apoptotic (%) [11]: 43%
- Population Fragmented Nuclei (%) [11]: 30%
- Population Healthy Nuclei (%) [11]: 49%
- Population Hoechst High Intensity Objects (%) [11]: 14%
- Population Membrane Permeable-Phenotype (%) [11]: 26%
- Population Mitochondria Different-Phenotype (%) [11]: 3%
- Population Mitotic Cells (%) [11]: 56%
- Population Normal (%) [11]: 85%
- Population Pyknosed Nuclei (%) [11]: 20%
- Population Tubulin-Different-Phenotype (%) [11]: 26%
- Total Cell Count [11]: 134
- Population Apoptotic (%) [12]: 0%
- Population Fragmented Nuclei (%) [12]: 47%
- Population Healthy Nuclei (%) [12]: 50%
- Population Hoechst High Intensity Objects (%) [12]: 15%
- Population Membrane Permeable-Phenotype (%) [12]: 20%
- Population Mitochondria Different-Phenotype (%) [12]: 2%
- Population Mitotic Cells (%) [12]: 100%
- Population Normal (%) [12]: 84%
- Population Pyknosed Nuclei (%) [12]: 2%
- Population Tubulin-Different-Phenotype (%) [12]: 38%
- Total Cell Count [12]: 103
- Population Apoptotic (%) [9]: 77%
- Population Fragmented Nuclei (%) [9]: 52%
- Population Healthy Nuclei (%) [9]: 41%
- Population Hoechst High Intensity Objects (%) [9]: 39%
- Population Membrane Permeable-Phenotype (%) [9]: 14%
- Population Mitochondria Different-Phenotype (%) [9]: 3%
- Population Mitotic Cells (%) [9]: 22%
- Population Normal (%) [9]: 60%
- Population Pyknosed Nuclei (%) [9]: 5%
- Population Tubulin-Different-Phenotype (%) [9]: 36%
- Total Cell Count [9]: 251
- Population Apoptotic (%) [10]: 50%
- Population Fragmented Nuclei (%) [10]: 62%
- Population Healthy Nuclei (%) [10]: 35%
- Population Hoechst High Intensity Objects (%) [10]: 32%
- Population Membrane Permeable-Phenotype (%) [10]: 11%
- Population Mitochondria Different-Phenotype (%) [10]: 2%
- Population Mitotic Cells (%) [10]: 50%
- Population Normal (%) [10]: 67%
- Population Pyknosed Nuclei (%) [10]: 1%
- Population Tubulin-Different-Phenotype (%) [10]: 53%
- Total Cell Count [10]: 186

Reference: ChEMBL document CHEMBL4689842, “EUbOPEN Chemogenomics Library wave 1” (2021)
